# A selection: hits, their analogues and other compounds. The true share with any hit is near 1.3%.
# proCasp7 act = procaspase-7 activators, primary screen, counter-screen for procaspase-3 activator project, biochemical, absorbance, HTS, human | Caspase-7 (Homo sapiens), P55210 | actives 0.093% (n = 330,000) | activation, % at 8.5 µM | recombinant procaspase-7, Ac-DEVD-pNA absorbance 405 nm; D23A/D198A/D206A triple mutant, cannot self-cleave; scale: DMSO 0, 5 µM enzyme 100;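 active means percent activation above the screen-wide mean plus 3 SD, cut at about 25% in these data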
# Target sequence (P55210 whole entry D23A/D198A/D206A): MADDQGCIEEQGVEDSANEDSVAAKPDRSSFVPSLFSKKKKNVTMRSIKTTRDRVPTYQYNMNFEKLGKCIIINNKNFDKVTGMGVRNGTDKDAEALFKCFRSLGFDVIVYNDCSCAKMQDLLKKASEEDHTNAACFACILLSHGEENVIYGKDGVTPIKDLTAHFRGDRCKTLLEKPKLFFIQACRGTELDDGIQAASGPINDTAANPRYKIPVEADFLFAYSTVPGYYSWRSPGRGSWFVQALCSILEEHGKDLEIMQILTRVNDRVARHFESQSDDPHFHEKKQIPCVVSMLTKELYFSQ
#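 Assay system: Uncleavable procaspase-7 mutant enzyme | Input: 2 µM procaspase-7 mutant as dispensed | Timing: 1 h compound preincubation, 2 h substrate cleavage, 25 °C | Repeats: One well per compound | Control set: DMSO wells as 0%, DMSO with 5 µM added PC-7 as 100% | Technique: Epi-absorbance of released pNA at 405 nm, two timepoints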
# CHT block = inhibitors of human choline transporter CHT | High affinity choline transporter 1 (Homo sapiens), Q9GZV3 | CHT-expressing cells, membrane potential dye, choline response; stronger effect = lower value | B-score at 10 µM | actives 0.86% (n = 310,000);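 active means B-score over 3 SD under the library average, and starting fluorescence ratio not unusually high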;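 further: choline stimulus applied at its EC90 after an EC20 pre-addition; B-score computed on integrated fluorescence ratio after choline addition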
# CHT PAM = CHT positive allosteric modulators, primary screen, cell-based, membrane potential dye, choline EC20 | High affinity choline transporter 1 (Homo sapiens), Q9GZV3 | CHT-expressing cells; stronger effect = higher value; LV-AA mutant CHT in HEK293 cells | B-score at 10 µM | actives 0.49% (n = 310,000);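 active means initial fluorescence not abnormally high and integrated response B-score, plate-corrected, over 3 SD above library mean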
# proCasp3 act = activators of human procaspase-3 D3A mutant, primary screen, biochemical, absorbance, PC-3 D3A mutant, single concentration; AID 463141, 2010; activation, % at 8.5 µM; Caspase-3 (Homo sapiens), P42574; recombinant procaspase-3 D3A, Ac-DEVD-pNA absorbance 405 nm; actives 0.11% (n = 330,000);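 active means activation above the mean of all tested compounds plus 3 SD, cut at about 21% in these data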;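 further: 0% = DMSO alone and 100% = DMSO wells spiked with extra 5 µM PC-3 D3A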
# Target sequence (P42574 whole entry D9A/D28A/D175A): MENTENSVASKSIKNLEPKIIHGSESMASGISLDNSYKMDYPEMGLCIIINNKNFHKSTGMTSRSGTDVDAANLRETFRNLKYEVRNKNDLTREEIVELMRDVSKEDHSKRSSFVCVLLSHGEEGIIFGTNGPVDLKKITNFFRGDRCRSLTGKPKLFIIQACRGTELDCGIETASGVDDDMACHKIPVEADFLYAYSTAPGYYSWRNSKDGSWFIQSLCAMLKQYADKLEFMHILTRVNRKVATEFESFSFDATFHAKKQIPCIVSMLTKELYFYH
#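 Assay system: Autoprocessing-dead procaspase-3 D3A mutant enzyme; also added: Ac-DEVD-pNA; doses: one concentration, 8.5 µM nominal, 0.8% DMSO; times: 1 h compound preincubation, 2 h substrate hydrolysis at 25 °C; technique: 405 nm absorbance of p-nitroaniline, reads at 0 and 120 min; measure: % activation between DMSO and enzyme-spiked controls; repeats: single replicate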
# CHT block conf = CHT inhibitors, confirmation, cell-based, membrane potential dye, duplicate; shares compounds with CHT block; CHT-expressing cells, choline membrane potential dye; LV-to-AA substituted CHT, HEK293 cells; CHT activity remaining % of control (stronger effect = lower value), % at 10 µM; actives 70% (n = 2,400);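 active means choline transporter activity left, mean of duplicates at 10 µM, below buffer-only control mean minus 3 SD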;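 further: depolarization triggered by choline at its EC90 following an EC20 pre-addition; 0% = hemicholinium-3 full block and 100% = buffer-only control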
# HEK293 MPD ctr = membrane potential effects in parental HEK293, counter-screen for CHT inhibitor project, cell-based, membrane potential dye; shares compounds with CHT block; choline response; active = decrease or increase beyond buffer ±3SD; membrane potential ratio readout (active if shifted either direction beyond buffer ±3SD; no single direction) at 10 µM; actives 4% (n = 2,400);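 further: parental cells lack the transporter so any hit is non-specific; ratio is peak minus trough fluorescence over baseline after EC90 choline challenge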
# The depositor's hits bear a star; i = inactive; · = no result given.
SMILES,proCasp7 act,CHT block,CHT PAM,proCasp3 act,CHT block conf,HEK293 MPD ctr
COc1ccccc1N1CCN(C(=O)c2ccc(Cl)c(S(=O)(=O)N3CCOCC3)c2)CC1,-0.4,i,i,-7.2,·,·
CC(C)[C@H](N)C(=O)N1CCC(C(=O)N[C@@H](Cc2ccccc2)C(=O)NCc2ccc(F)cc2)CC1,14.6,i,i,0.6,·,·
O=C(CCC1CCCCC1)NCCS(=O)(=O)N1CCN(c2ccc(F)cc2)CC1,-6.8,i,i,-1.0,·,·
COc1cc2c(cc1OC)/C(=C/C(=O)c1ccc(F)cc1)NCC2,12.2,i,i,2.1,·,·
Cc1csc(NC(=O)CSc2nnc(-c3ccoc3C)n2Cc2ccco2)n1,-1.7,-5.29*,i,4.8,i,i
COc1cccc(N2CCN(c3ncnc4c3[nH]c3ccccc34)CC2C)c1 (stereo unspecified),6.6,i,i,-7.1,·,·
COc1cc(CNCCc2ccccc2)cc(Br)c1OCC(=O)Nc1ccccc1C,11.3,-8.4*,i,7.2,43.5%*,i
Fc1ccc(CSc2nc3ncccc3[nH]2)cc1,-8.1,-6.04*,i,-8.0,i,i
COc1cc(NS(=O)(=O)c2ccc(NC(=O)c3ccc(Cl)cc3Cl)cc2)ncn1,-0.6,-9.3*,i,6.3,26.9%*,i
Cc1c(N)c(=O)n(-c2ccccc2)n1C,-5.4,i,i,1.2,·,·
Cc1sc[n+](CC(=O)c2ccc(Br)cc2)c1C,-5.5,-13.4*,i,2.8,24.2%*,i
CCCCN(C)C(=O)CCC(=O)Nc1ccc2nc(N3CCN(C)CC3)cc(C)c2c1,9.7,i,i,3.7,·,·
O=C(Nc1ccc(S(=O)(=O)Nc2cnc3ccccc3n2)cc1)c1ccc(Cl)c([N+](=O)[O-])c1,4.5,-6.1*,i,6.9,59.6%*,i
O=C(CCc1ccccc1)c1c(O)cc(O)cc1O,5.1,-7.91*,i,8.2,39.7%*,i
c1ccc(-c2cc3c(ccc4nonc43)nn2)cc1,-3.6,i,i,2.6,·,·
CC(C)Nc1nc(Cl)nc(N(C#N)CN2C(=O)c3ccccc3C2=O)n1,-3.5,-6.88*,i,-0.4,40.0%*,i
C=CCOC(=O)C1=C[C@@H](c2cn(C(C)=O)c3ccccc23)C[C@@H](OCCCCO)O1,-2.3,-5.27*,i,0.3,i,i
COc1ccccc1CNC(=O)COC(=O)c1cccc(S(=O)(=O)N2CCOCC2)c1,9.2,i,i,-7.1,·,·
CCn1c(SCC(=O)Nc2cccc(OC)c2)nc2c(c1=O)SCC2,-3.2,i,i,-1.4,·,·
O=C(CNC(=O)c1ccc(Cl)cc1Cl)OCc1cn2cc(Br)ccc2n1,4.9,·,·,3.8,·,·
NC(=O)CSc1nnc(-c2cccs2)n1Cc1ccco1,-2.8,i,i,-18.0,·,·
N#Cc1ccccc1NC(=O)COc1ccccc1C(=O)Nc1ccccc1,10.5,·,·,13.4,·,·
Cc1ccc(-c2nnc(N3CCCCC3)c3ccccc23)cc1,9.9,i,i,10.1,·,·
COC(=O)c1sccc1NC(=O)Nc1ccc(F)cc1F,-11.6,i,i,-2.9,·,·
COc1ccc(C(=O)NCCCSC)cc1OC1CCN(C(C)C)CC1,4.8,-9.06*,i,-5.0,18.0%*,i
SMILES,proCasp7 act,CHT block,CHT PAM,proCasp3 act,CHT block conf,HEK293 MPD ctr
COc1c(N2CCN(C(=S)Nc3ccc(F)cc3)C(C)C2)c(F)cc2c(=O)c(C(=O)O)cn(C3CC3)c12 (stereo unspecified),-3.0,i,i,-2.9,·,·
C=CCSc1nnc(-c2ccncc2)n1-c1ccc(OCC)cc1,0.1,-5.46*,i,8.4,59.2%*,-8.42*
COC(=O)[C@]1(C)N[C@H](CN(C)C(=O)Nc2ccc(C)cc2)[C@@H]2C(=O)N(C)C(=O)[C@@H]21,3.2,·,·,-10.1,·,·
Cn1c(CN2CCCCC2)nc2cc(NC(=O)c3ccccc3Cl)ccc21,13.2,-7.49*,i,5.8,40.2%*,i
COc1cccc(N2CCN(c3ncnc4c3[nH]c3ccc(F)cc34)CC2C)c1 (stereo unspecified),-0.5,-7.01*,i,-3.8,63.3%*,i
Cc1ccc2ncnc(NCCCN3CCOCC3)c2c1,-0.2,i,i,3.0,·,·
COc1ccc(CN(C(=O)c2cccs2)c2ccccc2)cc1,2.8,i,i,-0.6,·,·
COc1ccc(Cc2nnc(NC(=O)c3ccccc3[N+](=O)[O-])s2)cc1,0.6,-7.14*,i,-2.4,26.4%*,i
O=C(CC(=O)Nc1cccc(F)c1)Nc1cccc(F)c1,4.7,i,i,-4.8,·,·
Cc1cc(C)c(C)c(S(=O)(=O)Nc2ccccc2N2CCOCC2)c1C,5.7,·,·,-2.5,·,·
COc1cc2c(cc1OC)/C(=C/C(=O)c1ccccc1F)NCC2,·,-5.3*,i,·,51.8%*,i
COc1ccc(N(CCCN2C(=O)c3cccc4cccc(c34)C2=O)C(=O)c2ccncc2)cc1,-0.6,-5.8*,i,-1.0,69.4%*,i
CCOC(=O)c1c(NC(=O)C(C)Sc2nnc(C)c(=O)[nH]2)sc2c1CCCC2 (stereo unspecified),0.8,i,i,-3.9,·,·
O=C(CC1C(=O)NCCN1C(=O)Nc1ccccc1)Nc1cc(Cl)cc(Cl)c1 (stereo unspecified),-5.2,-5.02*,i,-8.2,15.8%*,i
Cc1ccccc1C(=O)Nc1cc(C(F)(F)F)ccc1-n1cncn1,15.6,·,·,6.7,·,·
CCOC(=O)c1cc(NC(=O)CNCC(c2ccccc2)N(C)C)cc(C(=O)OCC)c1 (stereo unspecified),-17.4,-6.77*,i,-8.2,33.1%*,2.19*
CC(=O)OC1CC2(C)/C(=N\O)CCC2C2CCc3cc(O)ccc3C12 (stereo unspecified),·,-11.1*,i,·,3.2%*,i
O=C(Nc1ccc(Cc2ccncc2)cc1)c1cc(F)c(F)cc1Cl,0.5,-8.54*,i,-2.1,i,i
CNc1cc(C)nc(-n2nc(C)cc2C)n1,2.8,i,i,2.7,·,·
COc1cccc(N2CCN(S(=O)(=O)c3ccc4c(c3)N(C(C)=O)CCO4)CC2)c1,7.2,i,i,6.1,·,·
